In ChEMBL document CHEMBL1125251, “4'-Hydroxy-3-methoxyflavones with potent antipicornavirus activity” (J Med Chem, 1991):
In brackets after ≈: the same amount, converted by molar mass. Activity calls are given as the source filed them. The rule behind the calls is not given here.

Tests used:
Enterovirus C [1] = experiment: Minimum drug concentration at which 99% of the polio virus is inhibited; NA= Not active; type: functional, organism-based
Procedure, shortened: (§1)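 Poliovirus type 1 Brunhilde 1A/S3 in Vero monolayers. Serial 10-fold virus dilutions adsorbed 1 h at 37 °C, then serial 2-fold compound dilutions were added. Incubated at 37 °C and scored for CPE by light microscopy, with a 3-day readout. Titer reduction is control/treated TCD50/mL. ED99 is the minimum concentration inhibiting 99% of virus. Virus, cell and compound controls were included.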

Enterovirus C [2] = experiment: Maximal non-toxic dose (MNTD) that shows antiviral activity.; type: functional
Procedure, shortened: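 End-point titration. Poliovirus type 1 Brunhilde was run in Vero cells at 37 °C with a 3-day read. Rhinovirus 15 was run in human skin fibroblasts at 33 °C with a 7-day read. Monolayers got serial 10-fold virus dilutions and adsorbed 1 h at 37 °C, then serial 2-fold compound dilutions (DMSO stock in maintenance medium). CPE was read by light microscopy. RF = control titer (TCD50/mL) / titer at maximal nontoxic dose.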

[3] = Cytotoxic dose at which 50% growth of normal cells is inhibited; type: cell-based; settings: chlorocebus sabaeus, Vero cells; read-out: CyD50
Procedure, shortened: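 Cell-growth cytotoxicity in Vero cells or human skin fibroblasts. Serial 2-fold dilutions in M-199 with 6% newborn calf serum were added in quadruplicate to 10⁶ cells and held 6 days at 37 °C. Cells were trypsinized, counted and reseeded with compound, repeated five times. Generation time was calculated per concentration. CyD50 = lowest concentration at least doubling generation time versus untreated cells.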

Enterovirus C [4] = experiment: The ratio of the poliovirus viral titer of the virus control (reduction factor) to the viral titer in the presence of the maximal non-toxic dose (RF MNTD); type: functional; procedure, shortened: as §1
Enterovirus C [5] = experiment: Minimal dose which produces titer reduction at 10 ug/mL (mD RF10e3); type: functional
Enterovirus C [6] = experiment: Minimum drug concentration at which 99% of the polio virus is inhibited; type: functional; procedure, shortened: as §1
Human rhinovirus sp. [7] = experiment: Minimum drug concentration at which 99% of the rhino virus is inhibited.; type: functional
Procedure, shortened: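 End-point titration with rhinovirus type 15 on human skin fibroblast monolayers. Cells were infected with serial 10-fold virus dilutions and allowed 1 h adsorption at 37 °C. Serial 2-fold compound dilutions were then added and plates incubated at 33 °C. CPE was read daily by light microscopy for at least 1 week, titres as TCD50/mL. ED99 = minimum concentration inhibiting 99% of virus.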

[8] = Therapeutic Index measured as the ratio of CyD50(polio) / ED99(polio) values; type: organism-based; settings: enterovirus c; read-out: Therapeutic index 99
Procedure, shortened: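 TI99 = CyD50/ED99 for poliovirus. ED99 came from end-point titration in Vero cells at 37 °C over 3 days. CyD50 came from Vero cell growth: 10⁶ cells were given serial 2-fold compound dilutions in quadruplicate for 6 days at 37 °C, then trypsinized, counted and reseeded, repeated five times. Generation time was calculated per concentration.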

[9] = Therapeutic Index measured as the ratio of CyD50 (rhino) / ED99 (rhino) values.; settings: read-out: Therapeutic index 99
Procedure, shortened: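 TI99 = CyD50/ED99 for rhinovirus 15. ED99 came from end-point titration in human skin fibroblasts at 33 °C over 7 days. CyD50 came from fibroblast growth: 10⁶ cells were given serial 2-fold compound dilutions in quadruplicate for 6 days at 37 °C, then counted and reseeded, repeated five times. Generation time was calculated per concentration.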

Human rhinovirus sp. [10] = experiment: Cytotoxic dose at which 50% growth of normal cells is inhibited against rhino virus infection.; type: functional
Procedure, shortened: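 Human skin fibroblasts, 10⁶ cells per flask, given serial 2-fold dilutions in quadruplicate in M-199 with 6% newborn calf serum and held 6 days at 37 °C. Cells were trypsinized, counted in a chamber and reseeded with compound over five repeat cycles. CyD50 = lowest concentration at least doubling cell generation time relative to untreated control.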

Enterovirus C [11] = experiment: Minimum drug concentration at which 99% of the polio virus is inhibited; NA= not active; type: functional, organism-based; procedure, shortened: as §1

SMILES | ED99 (Enterovirus C [1]) | Max non-toxic dose (Enterovirus C [2]) [µg/mL] | CC50 [3] [µg/mL] | Reduction factor (Enterovirus C [4]) | Minimal dose (Enterovirus C [5]) [µg/mL] | ED99 (Enterovirus C [6]) [µg/mL] | ED99 (Human rhinovirus sp. [7]) [µg/mL] | selectivity ratio [8] | selectivity ratio [9] | CyD50 (Human rhinovirus sp. [10]) [µg/mL] | ED99 (Enterovirus C [11])
COc1c(-c2ccc(O)cc2)oc2ccc([N+](=O)[O-])cc2c1=O | inactive | 50 | > 0.1 |  |  |  |  |  |  |  | 
COc1cc2oc(-c3ccc(O)cc3)c(OC)c(=O)c2c(O)c1OC [PENDULETIN] |  | 100 | 100 (≈ 290 µM) | 1000000 | 0.1 | 0.2 | 10 | 500 | 1 | 10 | 
COc1c(-c2ccc(O)cc2)oc2cc(I)ccc2c1=O |  | 10 | 20 (≈ 50.7 µM) | 10000 | 10 | 4 | <1000 | 5 |  | 20 | 
COc1c(-c2ccc(Cl)cc2)oc2ccc(Cl)cc2c1=O |  | 25 | 20 (≈ 62.3 µM) | 1 |  |  |  |  |  |  | inactive
COc1cc(O)c2c(=O)c(OC)c(-c3ccc(O)cc3)oc2c1 [KUMATAKENIN] |  | 100 | 100 (≈ 318 µM) | 1000000 | 0.3 | 0.3 | 2.5 | 333 | 40 | 100 | 
COc1ccc(-c2oc3ccc(Cl)cc3c(=O)c2OC)cc1 |  | 25 | 20 (≈ 63.1 µM) | 1 |  |  |  |  |  |  | inactive
COc1ccc2c(=O)c(OC)c(-c3ccc(O)cc3)oc2c1 |  | 50 | > 50 |  | 2.5 | 2.5 | 10 | > 20 | > 5 | >50 | 
COc1cc(OC)c2c(=O)c(OC)c(-c3ccc(O)cc3)oc2c1 |  | 100 | 100 (≈ 305 µM) | 100000 | 5 | 10 | 20 | 10 | 5 | 100 | 
COc1c(-c2ccc(O)cc2)oc2cc(O)ccc2c1=O |  | 5 | 15 (≈ 52.8 µM) |  | 4 | 1 | 25 | 15 | 1 | 25 | 
COc1c(-c2ccc(O)cc2)oc2cccc(O)c2c1=O |  | 5 | 25 (≈ 87.9 µM) | 10000 | 1.5 | 0.5 | 1 | 50 | 5 | 5 | 
COc1c(-c2ccc(O)cc2)oc2ccc(C(C)C)cc2c1=O |  | 5 | 10 (≈ 32.2 µM) |  |  | 5 | 10 | 2 | 1 | 10 | 
COc1c(-c2ccc(O)cc2)oc2cc(Cl)ccc2c1=O |  | 100 | 100 (≈ 330 µM) | 10000 | 20 | 7 | 25 | 14.3 | 4 | 100 | 
COc1ccc(-c2oc3cc(Cl)ccc3c(=O)c2OC)cc1 |  | 100 | > 200 | 1 |  |  |  |  |  |  | inactive
COc1c(-c2ccc(O)cc2)oc2ccc(O)cc2c1=O |  | 10 | 3 (≈ 10.6 µM) |  | 5 | 2 | 10 | 1.5 | 1.5 | 15 | 
COc1cc(O)c2c(=O)c(OC)c(-c3ccc(O)cc3)oc2c1OC |  | 25 | > 100 | 1000000 | 0.3 | 0.25 | 0.5 | 400 | > 200 | >100 | 
COc1c(-c2ccc(O)cc2)oc2cc(O)cc(C)c2c1=O |  | 10 | 15 (≈ 50.3 µM) | 100000 | 0.05 | 0.1 | 1 | 150 | 15 | 15 | 
COc1c(-c2ccc(O)cc2)oc2cccc(OC)c2c1=O |  | 10 | 150 (≈ 503 µM) |  | 5 | 10 | 15 | 15 | 10 | 150 | 
COc1c(-c2ccc(Cl)cc2)oc2cc(Cl)ccc2c1=O |  | 25 | 20 (≈ 62.3 µM) | 1 |  |  |  |  |  |  | inactive
COc1c(-c2ccc(O)cc2)oc2cc(C)ccc2c1=O |  | 25 | 25 (≈ 88.6 µM) |  | 4 | 2 | 25 | 12.5 | 1 | 25 | 
COc1cc(O)c2c(=O)c(OC)c(-c3ccc(O)c(O)c3)oc2c1OC |  | 10 | > 5 | 100000 | 0.5 | 0.2 | 2 | 25 | 10 | 20 | 
